From the RNAGym collection of RNA variant scans (doi:10.1126/science.aae0568)
This sample holds only a part of the variants without activity.

B1: tRNA (parent)
chain: GUUCCGUUGGCGUAAUGGUAACGCGUCUCCCUCCUAAGGAGAAGACUGCGGGUUCGAGUCCCGUACGGAACG

Variants of: B1
Test: yeast fitness relative to wild type (ratio to wild type); higher = fitter; tRNA-Arg(CCU), competitive growth, 37 C, YPD
Procedure, shortened: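 Variants of the tRNA-Arg(CCU) gene, chemically synthesised with a 3% per-site mutation rate at 69 sites, were placed at the native genomic locus in Saccharomyces cerevisiae. The pooled strains were competed in YPD at 37°C for 24 hours in six parallel replicates. Gene amplicons from the start population and from each end population were read by 100-nucleotide paired-end sequencing. Darwinian fitness relative to wild type came from changes in genotype frequencies; genotypes needed ≥ 100 starting reads, and estimates < 0.5 were set to 0.5.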

Row | Variant | yeast fitness
1 | C5A A20C A57U | ≤ 0.5
2 | C5A A15U C31G G39A C49U G58A G67A | ≤ 0.5
3 | C5A U19C G50A C55A C66A | ≤ 0.5
4 | C5A C11A C30U C31A C61A | ≤ 0.5
5 | C5A G67U | 0.865
6 | C5A C27U A69U | 0.711
7 | C5A A20U C31G | 0.585
8 | C5A C29U C66U | 0.581
9 | C5A C31G A37G C62U G63C | 0.577
10 | C5A C22U G39A U47C C61U | ≤ 0.5
11 | C5A U19C C22G C24A G39C A45C | 0.596
12 | C5A U16A A45G G50A C61U | ≤ 0.5
13 | C5A C27A C34G | 0.507
14 | C5A U13A A20G A42C U59C | ≤ 0.5
15 | C5A C31A A40C A43U A65G C66G | ≤ 0.5
16 | C5A A21U C61A C62G | ≤ 0.5
17 | C5A U26C C27U | 0.687
18 | C5A C11G G41C G48C | ≤ 0.5
19 | C5A C29G G67C | 0.588
20 | C5A G6C A15G A40G | ≤ 0.5
21 | C5A C31U A69U | 0.786

Row | Variant | yeast fitness
22 | C5A G17A A36G A70G | ≤ 0.5
23 | C5A A15U C31G G39A G58A G67A | 0.558
24 | C5A U16A C22G C30A | ≤ 0.5
25 | C5A A15U U19C C31G G39A G58A G67A | ≤ 0.5
26 | C5A C24G C49U | ≤ 0.5
27 | C5A C24U U64C | 0.639
28 | C5A C60A | 0.651
29 | C5A C11G C55U C61A | ≤ 0.5
30 | C5A C31U A37C | 0.561
31 | C5A C29U | 0.731
32 | C5A A21C C34G G52A C62G | 0.565
33 | C5A A21C A43C G48A C66A | ≤ 0.5
34 | C5A A40C C46U G52C A70C | ≤ 0.5
35 | C5A U13G C24G C31A C62U C66U | ≤ 0.5
36 | C5A C46G C49A G67C | ≤ 0.5
37 | C5A A57G C61U | ≤ 0.5
38 | C5A G17C C27G | 0.57
39 | C5A A21G G23A G67C | 0.591
40 | C5A C27A U28G C55U | ≤ 0.5
41 | C5A G12A A37G A43C C55G G68A | ≤ 0.5
42 | C5A G17C G25A U59C | ≤ 0.5

Row | Variant | yeast fitness
43 | C5A C11G C61G | 0.502
44 | C5A A20C C61U | ≤ 0.5
45 | C5A U19C | 1.08
46 | C5A C22U C27G C30G | ≤ 0.5
47 | C5A A45U G48A G56A | 0.706
48 | C5A C27U A37U | ≤ 0.5
49 | C5A U13A C27G A37G | ≤ 0.5
50 | C5A G6A U16A A45G G50A | ≤ 0.5
51 | C5A A20G C49A | 0.568
52 | C5A G23C C61G C62U C66U | ≤ 0.5
53 | C5A C22U C30U G68U | ≤ 0.5
54 | C5A G17C G39C | ≤ 0.5
55 | C5A C11G A21U A65C | ≤ 0.5
56 | C5A U26A C66A | ≤ 0.5
57 | C5A C27G | 0.709
58 | C5A G17A C34A | ≤ 0.5
59 | C5A G10C C22U A43G G58C C66G | ≤ 0.5
60 | C5A C22A G56A | 0.525
61 | C5A U8C C27U A40G C49U C55G | ≤ 0.5
62 | C5A U26A C27G C30G A36U G38C C46U C49G A65U | ≤ 0.5
63 | C5A C31G G63U | ≤ 0.5

Row | Variant | yeast fitness
64 | C5A C29G A37G G41A A43U | ≤ 0.5
65 | C5A U13C C27A U28G G67U | ≤ 0.5
66 | C5A C34G C49G U64C | ≤ 0.5
67 | C5A U8C C30G C31G A65C | ≤ 0.5
68 | C5A G17C C22U C60G C61U | 0.947
69 | C5A U16C A21C C33U A40G A43U U54G C62G | ≤ 0.5
70 | C5A G17C G18C G58A U59G | 0.535
71 | C5A G6C C11G U19A C49A | 0.571
72 | C5A U19C C27U C29G C34A A42C U54A | ≤ 0.5
73 | C5A A40U C60U C61G | 0.525
74 | C5A U8C | 0.929
75 | C5A C24U A69C | 0.641
76 | C5A C11G U28A A40U C55A | ≤ 0.5
77 | C5A A65C G68C | ≤ 0.5
78 | C5A A65C G68A | 0.628
79 | C5A C31U A70G | 0.614
80 | C5A C31G A37G A70U | 0.532
81 | C5A A21G C31G | 0.62
82 | C5A C22G A65C | 0.582
83 | C5A C33U A43U C49G G50C C61U C66U | ≤ 0.5
